Columns and labels:
[1] = molecular target: Epidermal growth factor receptor (Homo sapiens) (UniProt P00533); test: Inhibition of EGFR (unknown origin) at 100 nM relative to control
[2] = molecular target: Vascular endothelial growth factor receptor 2 (Homo sapiens) (UniProt P35968); test: Inhibition of VEGFR2 (unknown origin) at 10 nM relative to control
Outline: (§1)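 ELISA with purified recombinant kinase on plates precoated with poly(Glu,Tyr) 4:1 at 20 µg/mL. ATP 10 µM in HEPES pH 7.4 buffer with MgCl2, MnCl2, Na3VO4 and DTT. Run 60 min at 37 °C. Detected with anti-phosphotyrosine PY99, HRP secondary antibody and o-phenylenediamine, read at 490 nm. Inhibition % = [1 − A490/A490 control]×100. 1% DMSO as negative control.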

[3] = molecular target: Proto-oncogene tyrosine-protein kinase Src (Homo sapiens) (UniProt P12931); test: Inhibition of c-Src (unknown origin) at 10 nM relative to control; outline: as §1
[4] = molecular target: Receptor tyrosine-protein kinase erbB-4 (Homo sapiens) (UniProt Q15303); test: Inhibition of ErbB4 (unknown origin) at 10 nM relative to control
Outline: (§2)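 Purified recombinant kinase domains run in ELISA on precoated poly(Glu,Tyr) 4:1 (20 µg/mL) with 10 µM ATP in 50 mM HEPES pH 7.4, 50 mM MgCl2, 0.5 mM MnCl2, 0.2 mM Na3VO4, 1 mM DTT; 1% DMSO control; 60 min at 37 °C. Phosphotyrosine read by PY99 antibody, HRP anti-mouse IgG, OPD/H2O2 at 490 nm; inhibition = [1−A490/A490control]×100%; two separate experiments.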

[5] = molecular target: Tyrosine-protein kinase ABL1 (Homo sapiens) (UniProt P00519); test: Inhibition of ABL (unknown origin) at 1000 nM relative to control
[6] = molecular target: Proto-oncogene tyrosine-protein kinase Src (Homo sapiens) (UniProt P12931); test: Inhibition of c-Src (unknown origin) at 1000 nM relative to control; outline: as §1
[7] = molecular target: Receptor tyrosine-protein kinase erbB-4 (Homo sapiens) (UniProt Q15303); test: Inhibition of ErbB4 (unknown origin) at 100 nM relative to control; outline: as §2
NCI-H2286 = test: Antiproliferative activity against human NCI-H2286 cells after 72 hrs by CCK8 assay; settings: NCI-H2286, 72 h
[8] = molecular target: Mitogen-activated protein kinase 1 (Homo sapiens) (UniProt P28482); test: Inhibition of ERK2 (unknown origin) at 100 nM relative to control
[9] = molecular target: Focal adhesion kinase 1 (Homo sapiens) (UniProt Q05397); test: Inhibition of FAK (unknown origin) at 10 nM relative to control; outline: as §2
[10] = molecular target: Mitogen-activated protein kinase 3 (Homo sapiens) (UniProt P27361); test: Inhibition of ERK1 (unknown origin) at 10 nM relative to control
[11] = molecular target: Cyclin-dependent kinase 1 (Homo sapiens) (UniProt P06493); test: Inhibition of CDK1 (unknown origin) at 100 nM relative to control
[12] = molecular target: Angiopoietin-1 receptor (Homo sapiens) (UniProt Q02763); test: Inhibition of Tie-2 (unknown origin) at 100 nM relative to control; outline: as §1
[13] = molecular target: Macrophage colony-stimulating factor 1 receptor (Homo sapiens) (UniProt P07333); test: Inhibition of CSF-1R (unknown origin) at 1000 nM relative to control
[14] = molecular target: Ephrin type-A receptor 2 (Homo sapiens) (UniProt P29317); test: Inhibition of EPH-A2 (unknown origin) at 100 nM relative to control; outline: as §2
[15] = molecular target: Tyrosine-protein kinase JAK2 (Homo sapiens) (UniProt O60674); test: Inhibition of JAK2 (unknown origin) at 1000 nM relative to control; outline: as §2
NCI-H1581 = test: Antitumor activity against human NCI-H1581 cells xenografted in po dosed nude mouse assessed as tumor growth inhibition administered as qd for 7 to 10 days; assay type: functional, organism-based
Outline: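 Female nude mice, 4-6 weeks old. NCI-H1581 cells (5×10^6 in 200 µL) injected s.c., grown to 700-800 mm³, then 1-mm³ fragments implanted s.c. by trocar. At 100-150 mm³ animals were randomized (vehicle n=12, treated n=6) and dosed orally once daily for 7 days. Tumours measured twice weekly, volume = length×width²/2. TGI calculated from change in tumour volume versus vehicle on the final day, with Student's t-test.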

[16] = molecular target: Insulin-like growth factor 1 receptor (Homo sapiens) (UniProt P08069); test: Inhibition of IGF1R (unknown origin) at 10 nM relative to control; outline: as §2
[17] = molecular target: Vascular endothelial growth factor receptor 1 (Homo sapiens) (UniProt P17948); test: Inhibition of VEGFR1 (unknown origin) at 1000 nM relative to control; outline: as §1
[18] = molecular target: Fibroblast growth factor receptor 4 (Homo sapiens) (UniProt P22455); test: Inhibition of FGFR4 (unknown origin) at 1000 nM relative to control; outline: as §2
[19] = molecular target: Platelet-derived growth factor receptor alpha (Homo sapiens) (UniProt P16234); test: Inhibition of PDGFR-alpha (unknown origin) at 100 nM relative to control; outline: as §2
[20] = molecular target: Focal adhesion kinase 1 (Homo sapiens) (UniProt Q05397); test: Inhibition of FAK (unknown origin) at 100 nM relative to control; outline: as §2
[21] = molecular target: Mitogen-activated protein kinase 1 (Homo sapiens) (UniProt P28482); test: Inhibition of ERK2 (unknown origin) at 10 nM relative to control
[22] = molecular target: Epidermal growth factor receptor (Homo sapiens) (UniProt P00533); test: Inhibition of EGFR (unknown origin) at 10 nM relative to control
[23] = MRT in ICR(CD-1) mouse at 10 mg/kg, po administered via gavage by triple quadrupole mass spectrometric analysis; assay type: ADME, organism-based; settings: in vivo
Outline: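 Dosed by gavage at 1 mg/mL in 1% Tween80/water to male ICR mice, 18-22 g, n=3. Blood taken at 0.25, 0.5, 1, 2, 4, 8 and 24 h. Plasma precipitated with methanol:acetonitrile (1:1) containing internal standard, then UPLC-MS/MS on a C18 column with an ammonium acetate/formic acid–acetonitrile gradient. Tmax read directly from the data; MRT calculated per animal from concentration–time curves.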

[24] = molecular target: Cyclin-dependent kinase 4 (Homo sapiens) (UniProt P11802); test: Inhibition of CDK4 (unknown origin) at 100 nM relative to control
[25] = molecular target: Fibroblast growth factor receptor 2 (Homo sapiens) (UniProt P21802); test: Inhibition of FGFR2 (unknown origin) at 100 nM relative to control; outline: as §2
[26] = molecular target: Tyrosine-protein kinase BTK (Homo sapiens) (UniProt Q06187); test: Inhibition of BTK (unknown origin) at 1000 nM relative to control
[27] = molecular target: Mitogen-activated protein kinase 3 (Homo sapiens) (UniProt P27361); test: Inhibition of ERK1 (unknown origin) at 100 nM relative to control
[28] = molecular target: Platelet-derived growth factor receptor alpha (Homo sapiens) (UniProt P16234); test: Inhibition of PDGFR-alpha (unknown origin) at 10 nM relative to control; outline: as §2
[29] = molecular target: Fibroblast growth factor receptor 2 (Homo sapiens) (UniProt P21802); test: Inhibition of FGFR2 phosphorylation in human SNU-16 cells after 2 hrs by Western blot analysis; assay type: cell-based
Outline: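 SNU-16 cells exposed to compound for 2 h at 37 °C, lysed in 1× SDS sample buffer, resolved by 10% SDS-PAGE and blotted to nitrocellulose; probed for phospho-FGFR, FGFR2, phospho-ERK, ERK and GAPDH, then HRP anti-rabbit or anti-mouse IgG; enhanced chemiluminescence detection.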

Epidermal growth factor receptor (Homo sapiens), sequence (P00533 whole entry): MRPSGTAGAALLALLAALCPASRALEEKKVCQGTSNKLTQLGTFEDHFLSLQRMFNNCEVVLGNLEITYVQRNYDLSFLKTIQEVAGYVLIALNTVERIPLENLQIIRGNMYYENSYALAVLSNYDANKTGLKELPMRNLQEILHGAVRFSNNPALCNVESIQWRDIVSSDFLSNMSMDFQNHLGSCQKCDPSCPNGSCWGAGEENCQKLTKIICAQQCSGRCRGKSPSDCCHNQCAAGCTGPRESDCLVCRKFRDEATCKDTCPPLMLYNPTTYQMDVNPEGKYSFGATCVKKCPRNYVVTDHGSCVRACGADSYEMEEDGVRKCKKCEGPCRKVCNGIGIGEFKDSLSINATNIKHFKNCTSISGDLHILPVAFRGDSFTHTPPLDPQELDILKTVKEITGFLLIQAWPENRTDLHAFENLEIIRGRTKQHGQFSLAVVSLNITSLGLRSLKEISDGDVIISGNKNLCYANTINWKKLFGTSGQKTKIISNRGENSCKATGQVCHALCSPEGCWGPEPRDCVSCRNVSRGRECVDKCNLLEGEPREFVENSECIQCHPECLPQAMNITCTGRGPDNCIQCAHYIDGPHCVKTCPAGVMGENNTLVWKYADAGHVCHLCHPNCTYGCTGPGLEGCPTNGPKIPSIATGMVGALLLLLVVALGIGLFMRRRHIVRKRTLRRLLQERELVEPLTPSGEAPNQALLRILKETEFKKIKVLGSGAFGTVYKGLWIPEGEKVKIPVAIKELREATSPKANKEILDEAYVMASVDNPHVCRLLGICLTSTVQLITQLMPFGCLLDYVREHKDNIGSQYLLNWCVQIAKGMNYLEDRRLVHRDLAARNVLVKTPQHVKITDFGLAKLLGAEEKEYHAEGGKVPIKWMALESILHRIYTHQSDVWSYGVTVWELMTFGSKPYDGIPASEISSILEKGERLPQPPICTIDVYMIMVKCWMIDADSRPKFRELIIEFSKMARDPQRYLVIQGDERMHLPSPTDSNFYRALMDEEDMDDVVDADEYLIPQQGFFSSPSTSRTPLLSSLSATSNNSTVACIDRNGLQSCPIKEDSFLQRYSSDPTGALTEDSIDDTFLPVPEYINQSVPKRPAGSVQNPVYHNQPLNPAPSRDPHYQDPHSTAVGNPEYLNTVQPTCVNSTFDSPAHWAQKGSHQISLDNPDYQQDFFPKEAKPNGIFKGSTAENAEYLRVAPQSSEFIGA
Mitogen-activated protein kinase 1 (Homo sapiens), sequence (P28482 whole entry): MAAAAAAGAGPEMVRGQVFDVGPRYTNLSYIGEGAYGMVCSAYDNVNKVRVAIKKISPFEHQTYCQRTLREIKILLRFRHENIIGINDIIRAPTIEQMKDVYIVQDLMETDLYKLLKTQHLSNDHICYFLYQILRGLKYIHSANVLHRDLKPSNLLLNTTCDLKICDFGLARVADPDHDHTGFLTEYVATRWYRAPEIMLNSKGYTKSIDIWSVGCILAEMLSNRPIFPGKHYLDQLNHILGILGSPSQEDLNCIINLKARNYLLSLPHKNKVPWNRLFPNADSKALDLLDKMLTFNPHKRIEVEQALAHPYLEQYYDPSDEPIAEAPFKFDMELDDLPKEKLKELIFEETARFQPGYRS
Fibroblast growth factor receptor 2 (Homo sapiens), sequence (P21802 22-821 limits assumed): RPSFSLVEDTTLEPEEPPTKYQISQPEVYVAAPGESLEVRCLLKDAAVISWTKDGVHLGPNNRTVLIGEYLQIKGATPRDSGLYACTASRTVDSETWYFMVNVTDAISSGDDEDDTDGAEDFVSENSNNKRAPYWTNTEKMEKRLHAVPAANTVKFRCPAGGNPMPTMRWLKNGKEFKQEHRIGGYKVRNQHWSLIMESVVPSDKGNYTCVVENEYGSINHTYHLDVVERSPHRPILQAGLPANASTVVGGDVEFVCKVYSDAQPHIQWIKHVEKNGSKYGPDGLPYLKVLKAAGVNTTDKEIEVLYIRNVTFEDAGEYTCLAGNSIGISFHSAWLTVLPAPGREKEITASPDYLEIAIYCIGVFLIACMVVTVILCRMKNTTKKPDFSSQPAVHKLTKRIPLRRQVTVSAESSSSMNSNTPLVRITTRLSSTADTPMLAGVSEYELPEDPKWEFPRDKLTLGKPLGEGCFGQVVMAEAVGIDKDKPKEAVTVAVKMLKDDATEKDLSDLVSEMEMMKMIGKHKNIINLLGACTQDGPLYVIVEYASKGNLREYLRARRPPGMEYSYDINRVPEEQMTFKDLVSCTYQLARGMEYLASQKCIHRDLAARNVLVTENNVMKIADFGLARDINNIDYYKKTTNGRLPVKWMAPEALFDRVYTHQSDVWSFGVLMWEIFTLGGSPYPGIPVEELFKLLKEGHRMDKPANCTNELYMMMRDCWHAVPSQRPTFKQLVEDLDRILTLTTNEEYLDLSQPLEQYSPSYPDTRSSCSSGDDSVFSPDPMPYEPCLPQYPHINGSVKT
Platelet-derived growth factor receptor alpha (Homo sapiens), sequence (P16234 whole entry): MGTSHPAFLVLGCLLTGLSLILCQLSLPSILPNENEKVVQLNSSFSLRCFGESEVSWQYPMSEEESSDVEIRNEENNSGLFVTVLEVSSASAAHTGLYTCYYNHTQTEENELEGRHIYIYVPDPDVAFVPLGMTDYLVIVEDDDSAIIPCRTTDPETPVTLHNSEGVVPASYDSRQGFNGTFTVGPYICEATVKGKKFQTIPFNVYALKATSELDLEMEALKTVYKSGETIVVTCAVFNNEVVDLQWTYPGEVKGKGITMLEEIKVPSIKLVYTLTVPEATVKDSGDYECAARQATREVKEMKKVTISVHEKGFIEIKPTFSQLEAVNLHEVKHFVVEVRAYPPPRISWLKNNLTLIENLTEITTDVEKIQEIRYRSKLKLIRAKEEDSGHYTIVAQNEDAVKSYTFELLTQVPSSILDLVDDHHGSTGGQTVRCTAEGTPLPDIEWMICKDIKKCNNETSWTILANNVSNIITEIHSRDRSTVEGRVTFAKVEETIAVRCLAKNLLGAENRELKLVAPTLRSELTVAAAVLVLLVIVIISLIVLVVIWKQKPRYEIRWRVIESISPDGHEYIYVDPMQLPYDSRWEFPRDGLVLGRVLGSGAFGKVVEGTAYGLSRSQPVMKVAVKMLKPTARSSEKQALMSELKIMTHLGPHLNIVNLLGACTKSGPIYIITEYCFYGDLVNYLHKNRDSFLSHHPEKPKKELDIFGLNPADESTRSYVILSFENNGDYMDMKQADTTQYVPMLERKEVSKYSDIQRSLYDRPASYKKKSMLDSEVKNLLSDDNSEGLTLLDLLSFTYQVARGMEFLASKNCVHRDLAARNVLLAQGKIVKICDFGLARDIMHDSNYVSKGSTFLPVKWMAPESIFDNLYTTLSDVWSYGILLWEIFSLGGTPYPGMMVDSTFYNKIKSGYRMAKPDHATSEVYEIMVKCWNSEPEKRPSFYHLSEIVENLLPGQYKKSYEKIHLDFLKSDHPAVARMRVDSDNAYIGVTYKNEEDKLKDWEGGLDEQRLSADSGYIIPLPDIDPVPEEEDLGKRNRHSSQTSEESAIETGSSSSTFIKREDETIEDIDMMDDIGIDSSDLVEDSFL
Mitogen-activated protein kinase 3 (Homo sapiens), sequence (P27361 whole entry): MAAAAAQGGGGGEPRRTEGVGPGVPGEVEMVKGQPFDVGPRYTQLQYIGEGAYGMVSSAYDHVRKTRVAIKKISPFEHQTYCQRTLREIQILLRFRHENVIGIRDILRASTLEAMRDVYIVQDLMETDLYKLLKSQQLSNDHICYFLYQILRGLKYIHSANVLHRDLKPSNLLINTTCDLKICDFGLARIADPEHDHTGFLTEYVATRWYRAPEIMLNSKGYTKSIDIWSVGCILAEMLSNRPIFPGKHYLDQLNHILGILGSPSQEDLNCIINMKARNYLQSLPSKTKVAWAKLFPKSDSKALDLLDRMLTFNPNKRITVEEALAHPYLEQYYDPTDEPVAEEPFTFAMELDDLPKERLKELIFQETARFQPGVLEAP
Proto-oncogene tyrosine-protein kinase Src (Homo sapiens), sequence (P12931 2-536 limits assumed): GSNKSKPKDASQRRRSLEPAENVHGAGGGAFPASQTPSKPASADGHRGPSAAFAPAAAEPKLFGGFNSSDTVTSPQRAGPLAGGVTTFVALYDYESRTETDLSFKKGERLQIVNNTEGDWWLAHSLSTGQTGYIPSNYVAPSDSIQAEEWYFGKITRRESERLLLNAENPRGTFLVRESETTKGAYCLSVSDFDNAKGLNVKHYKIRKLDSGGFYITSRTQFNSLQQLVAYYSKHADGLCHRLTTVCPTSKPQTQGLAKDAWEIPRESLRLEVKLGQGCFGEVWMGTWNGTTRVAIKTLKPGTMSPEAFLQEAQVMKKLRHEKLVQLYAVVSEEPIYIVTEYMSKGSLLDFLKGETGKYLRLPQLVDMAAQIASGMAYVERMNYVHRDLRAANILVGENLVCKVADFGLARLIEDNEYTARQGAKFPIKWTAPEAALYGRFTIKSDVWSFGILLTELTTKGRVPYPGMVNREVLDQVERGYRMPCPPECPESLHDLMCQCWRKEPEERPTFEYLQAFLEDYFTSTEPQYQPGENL
Cyclin-dependent kinase 1 (Homo sapiens), sequence (P06493 whole entry, looked up): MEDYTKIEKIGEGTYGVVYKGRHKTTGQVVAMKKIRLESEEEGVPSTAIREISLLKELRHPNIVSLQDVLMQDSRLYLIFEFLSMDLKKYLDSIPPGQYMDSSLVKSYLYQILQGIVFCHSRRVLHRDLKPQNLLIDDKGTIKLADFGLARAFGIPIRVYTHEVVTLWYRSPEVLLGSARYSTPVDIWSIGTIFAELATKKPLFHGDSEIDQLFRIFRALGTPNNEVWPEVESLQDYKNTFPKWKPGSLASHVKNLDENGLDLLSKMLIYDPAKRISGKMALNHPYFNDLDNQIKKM
Cyclin-dependent kinase 4 (Homo sapiens), sequence (P11802 whole entry): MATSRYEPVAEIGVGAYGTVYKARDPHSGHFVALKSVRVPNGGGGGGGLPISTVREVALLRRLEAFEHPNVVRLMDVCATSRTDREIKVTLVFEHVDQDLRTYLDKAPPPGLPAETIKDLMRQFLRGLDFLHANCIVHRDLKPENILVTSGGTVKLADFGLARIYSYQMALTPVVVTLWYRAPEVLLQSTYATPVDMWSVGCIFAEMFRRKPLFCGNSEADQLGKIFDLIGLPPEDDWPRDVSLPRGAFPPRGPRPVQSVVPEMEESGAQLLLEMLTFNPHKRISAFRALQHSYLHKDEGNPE

inhibition [1]: 33.9%
inhibition [2]: 90.1%
inhibition [3]: 64.5%
inhibition [4]: 0%
inhibition [5]: 100%
inhibition [6]: 96.8%
inhibition [7]: 0%
IC50 (NCI-H2286): 0.093 µM
inhibition [8]: 2.5%
inhibition [9]: 1.1%
inhibition [10]: -2.8%
inhibition [11]: 1.4%
inhibition [12]: 36.4%
inhibition [13]: 94.2%
inhibition [14]: 100%
inhibition [15]: 16.8%
inhibition [16]: 0%
inhibition [17]: 86.6%
inhibition [18]: 72.4%
inhibition [19]: 75.7%
inhibition [20]: 8.4%
inhibition [21]: 0.3%
inhibition [22]: 10%
MRT [23]: 5.71 h
inhibition [24]: 6.8%
inhibition [25]: 95%
inhibition [26]: 80.9%
inhibition [27]: 0.6%
inhibition [28]: 59.7%
inhibition [29]: Dose-dependent effect
Compound: Cc1ccc(C(=O)Nc2cccc(C(F)(F)F)c2)cc1-c1ccc2c(-c3cnn(C4CC4)c3)n[nH]c2c1
TGI (NCI-H1581): Dose-dependent effect
